In ChEMBL document CHEMBL5233208, “Optimization of P2Y12 Antagonist Ethyl 6-(4-((Benzylsulfonyl)carbamoyl)piperidin-1-yl)-5-cyano-2-methylnicotinate (AZD1283) Led to the Discovery of an Oral Antiplatelet Agent with Improved Druglike Properties” (J Med Chem, 2019):
The source made the active and inactive calls. The rule behind the calls is not given here.

Experiments:
Homo sapiens = organism: Homo sapiens; assay: Antiplatelet activity in human platelet-rich plasma assessed as inhibition of ADP-induced platelet aggregation by aggregometry; format: functional
In short: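 Human PRP from healthy donors free of aspirin/NSAIDs for at least two weeks, drawn into ACD; PRP spun at 300 g for 10 min, PPP at 2000 g. Compound in 0.5% DMSO preincubated 2 min at 37 °C with stirring (900 rpm). Aggregation induced by 10 μM ADP (final) and followed optically for 5 min.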

Rattus norvegicus = assay: Antithrombotic activity in anesthetized Wistar rat model of FeCL3-induced carotid artery thrombosis assessed as reduction in thrombus weight at 10 mg/kg, po administered as single dose measured at 1.5 hrs post dose; format: functional, organism-based
In short: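 Compounds in 0.5% CMC-Na given to Wistar rats as a single oral gavage dose (10 mL/kg). Rats anesthetized with 2% pentobarbital i.p. at 50 mg/kg and kept on a heating pad. At 1.5 h post-dose, filter paper soaked in 20% FeCl3 applied to the isolated left carotid artery for 10 min; thrombus weight recorded. Mean ± SEM, n = 10.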

[1] = Metabolic stability in rat liver microsomes assessed as half life at […] measured up to 60 mins in presence of NADPH regeneration system by LC-MS/MS analysis; format: ADME, Microsome
[2] = Metabolic stability in dog liver microsomes assessed as half life at […] measured up to 60 mins in presence of NADPH regeneration system by LC-MS/MS analysis; format: ADME, Canis lupus familiaris, Microsome
[3] = Metabolic stability in human liver microsomes assessed as half life at […] measured up to 60 mins in presence of NADPH regeneration system by LC-MS/MS analysis; format: ADME, Microsome
[4] = Cmax in Sprague-Dawley rat at 5 mg/kg,po measured up to 24 hrs by LC-MS/MS analysis; format: ADME, organism-based; design: time < 24 hrs, dose 5 mg/kg, route po; details: in vivo
[5] = Half life in Sprague-Dawley rat at 5 mg/kg,po measured up to 24 hrs by LC-MS/MS analysis; format: ADME, organism-based; details: in vivo
[6] = Tmax in Sprague-Dawley rat at 5 mg/kg,po measured up to 24 hrs by LC-MS/MS analysis; format: ADME, organism-based; details: in vivo
[7] = AUC (0 to infinity) in Sprague-Dawley rat at 5 mg/kg,po measured up to 24 hrs by LC-MS/MS analysis; format: ADME, organism-based; design: time < 24 hrs, dose 5 mg/kg, route po; details: in vivo
[8] = MRT in Sprague-Dawley rat at 5 mg/kg,po measured up to 24 hrs by LC-MS/MS analysis; format: ADME, organism-based; details: in vivo
[9] = Metabolic stability in rat liver microsomes assessed as intrinsic clearance at 0.1 µM measured up to 60 mins in presence of NADPH regeneration system by LC-MS/MS analysis; details: 1 h
[10] = Metabolic stability in dog liver microsomes assessed as intrinsic clearance at 0.1 µM measured up to 60 mins in presence of NADPH regeneration system by LC-MS/MS analysis; details: 1 h
[11] = Metabolic stability in human liver microsomes assessed as intrinsic clearance at 0.1 µM measured up to 60 mins in presence of NADPH regeneration system by LC-MS/MS analysis; details: 1 h

SMILES	IC50 (Homo sapiens)	further results
N#Cc1cc2c(nc1N1CCC(C(=O)NS(=O)(=O)Cc3ccc(F)cc3)CC1)COC2=O	3.5 µM	
N#Cc1cc2c(nc1N1CCC(C(=O)NS(=O)(=O)Cc3ccccc3)CC1)CCC(F)C2=O (stereo not given)	255 µM	
N#Cc1cc2c(nc1N1CCC(C(=O)NS(=O)(=O)Cc3ccc(Cl)cc3)CC1)COC2=O	4.42 µM	
N#Cc1cc2c(nc1N1CCC(C(=O)NS(=O)(=O)Cc3cccc(F)c3)CC1)COC2=O	70.5 µM	
N#Cc1cc2c(nc1N1CCC(C(=O)NS(=O)(=O)C3(c4ccccc4)CC3)CC1)COC2=O	4.1 µM	
N#Cc1cc2c(nc1N1CCC(C(=O)NS(=O)(=O)Cc3cc(Cl)cc(Cl)c3)CC1)COC2=O	30.5 µM	
N#Cc1cc2c(nc1N1CCC(C(=O)NS(=O)(=O)Cc3ccccc3F)CC1)COC2=O	23.7 µM	
CC(c1ccccc1)S(=O)(=O)NC(=O)C1CCN(c2nc3c(cc2C#N)C(=O)OC3)CC1 (stereo not given)	4.16 µM	
CC1(C(=O)NS(=O)(=O)Cc2ccccc2)CCN(c2nc3c(cc2C#N)C(=O)OC3)CC1	6.68 µM	
CC1(C(=O)NS(=O)(=O)Cc2ccc(Cl)cc2)CCN(c2nc3c(cc2C#N)C(=O)OC3)CC1	3.01 µM	Cmax [4]: 877 ng/mL; half-life [5]: 1.9 h; Tmax [6]: 0.25 h; AUC(0-inf) [7]: 1350 ng·h/mL; MRT [8]: 2.58 h
N#Cc1cc2c(nc1N1CC(C(=O)NS(=O)(=O)c3ccc(Cl)s3)C1)COC2=O	193 µM	
CC1OC(=O)c2cc(C#N)c(N3CC(C(=O)NS(=O)(=O)Cc4ccccc4)C3)nc21 (stereo not given)	> 300 µM	

Continued, in another order:

IC50 (Homo sapiens)	SMILES	further results
8.76 µM	CC1(C(=O)NS(=O)(=O)Cc2ccc(F)cc2F)CCN(c2nc3c(cc2C#N)C(=O)OC3)CC1	
2.35 µM	N#Cc1cc2c(nc1N1CCC(C(=O)NS(=O)(=O)Cc3ccccc3)CC1)COC2=O	Activity (Rattus norvegicus): Active; half-life [1]: 2.42 h; half-life [2]: 1.93 h; half-life [3]: 1.35 h; Cmax [4]: 271 ng/mL; half-life [5]: 1.7 h; Tmax [6]: 0.25 h; AUC(0-inf) [7]: 384 ng·h/mL; MRT [8]: 1.91 h; intrinsic clearance [9]: 14.5 mL/min/g; intrinsic clearance [10]: 18.2 mL/min/g; intrinsic clearance [11]: 25.8 mL/min/g
8.9 µM	N#Cc1ccc(CS(=O)(=O)NC(=O)C2CCN(c3nc4c(cc3C#N)C(=O)OC4)CC2)cc1	
5.2 µM	N#Cc1cc2c(nc1N1CCC(C(=O)NS(=O)(=O)Cc3ccc(F)cc3F)CC1)COC2=O	
> 300 µM	N#Cc1cc2c(nc1N1CCC(C(=O)NS(=O)(=O)Cc3ccccc3)CC1)CNC2=O	
> 300 µM	N#Cc1cc2c(nc1N1CC(C(=O)NS(=O)(=O)Cc3ccccc3)C1)COC2=O	
